Legend:
Rat [1] = assay: concentration in liver after dosing; details: 48 h; dosed: Perfluorohexane-1-sulphonic acid – potassium salt; 16 mg/kg; oral; Female; Harlan Sprague Dawley
Rat [2] = assay: concentration in kidney after dosing; details: 12 h; dosed: Perfluorohexane-1-sulphonic acid – potassium salt; 16 mg/kg; oral; Female; F344
Rat [3] = assay: concentration in kidney after dosing; details: 48 h; dosed: Perfluorohexane-1-sulphonic acid – potassium salt; 16 mg/kg; oral; Female; Harlan Sprague Dawley
Rat [4] = assay: concentration in kidney after dosing; details: 96 h; dosed: Perfluorohexane-1-sulphonic acid – potassium salt; 16 mg/kg; oral; Female; Harlan Sprague Dawley
Rat [5] = assay: concentration in plasma after dosing; details: dosed: Pyridine, 5 mg/kg, iv, Male, F344
Rat [6] = assay: concentration in plasma after dosing; details: dosed: Pyridine, 5 mg/kg, oral, Male, F344
Hamster [7] = assay: concentration in plasma after dosing; details: dosed: 2,4-Dichlorophenoxyacetic acid, Male, Syrian Golden
Outline: (§1)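 Data points giving concentration or amount against time came from published in vivo toxicokinetic studies and from two structured collections. PubMed searching, classifier screening and manual review located the studies. Most points were digitised from plot screenshots using WebPlotDigitizer, the rest were copied from tables, and all keep their reported units.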

Hamster [8] = assay: concentration in plasma after dosing; details: dosed: 2,4-Dichlorophenoxyacetic acid, 8.0 mg/kg, iv, Male, Syrian Golden
Outline: as §1

Hamster [9] = assay: concentration in plasma after dosing; details: dosed: 2,4-Dichlorophenoxyacetic acid, 8.0 mg/kg, iv, Male, Syrian Golden; remark: listed apart in the source
Outline: as §1

Mouse [10] = assay: concentration in plasma after dosing; details: dosed: 2,4-Dichlorophenoxyacetic acid, 1.0 mg/kg, iv, Male, B6C3F1
Mouse [11] = assay: concentration in plasma after dosing; details: 2 h; dosed: 2-Hydroxy-4-methoxybenzophenone; 500 mg/kg; oral; Female; B6C3F1
Mouse [12] = assay: concentration in plasma after dosing; details: 2 h; dosed: 2-Hydroxy-4-methoxybenzophenone; 500 mg/kg; oral; Male; B6C3F1
Rat [13] = assay: concentration in plasma after dosing; details: dosed: 2-Hydroxy-4-methoxybenzophenone, 250 mg/kg, oral, Male, F344
Mouse [14] = assay: concentration in plasma after dosing; details: 10 min; dosed: 2-Hydroxy-4-methoxybenzophenone; 50 mg/kg; iv; Female; B6C3F1
Mouse [15] = assay: concentration in plasma after dosing; details: 2.5 min; dosed: 2-Hydroxy-4-methoxybenzophenone; 250 mg/kg; oral; Male; B6C3F1
Rat [16] = assay: concentration in brain after dosing; details: 0.5 h; dosed: alpha-Thujone; 25 mg/kg; oral; Male; Harlan Sprague Dawley
Rat [17] = assay: concentration in brain after dosing; details: 3 h; dosed: alpha-Thujone; 50 mg/kg; oral; Female; Harlan Sprague Dawley
Rat [18] = assay: concentration in brain after dosing; details: 2 min; dosed: alpha-Thujone; 50 mg/kg; oral; Female; Harlan Sprague Dawley
Rat [19] = assay: concentration in brain after dosing; details: 2 min; dosed: alpha-Thujone; 25 mg/kg; oral; Male; Harlan Sprague Dawley
Rat [20] = assay: concentration in plasma after dosing; details: 5 min; dosed: alpha-Thujone; 50 mg/kg; oral; Female; Harlan Sprague Dawley
Rat [21] = assay: concentration in plasma after dosing; details: 2 min; dosed: alpha-Thujone; 50 mg/kg; oral; Female; Harlan Sprague Dawley
Rat [22] = assay: concentration in plasma after dosing; details: 1.5 h; dosed: alpha-Thujone; 25 mg/kg; oral; Male; Harlan Sprague Dawley
Rat [23] = assay: concentration in plasma after dosing; details: 1.5 h; dosed: alpha-Thujone; 50 mg/kg; oral; Male; Harlan Sprague Dawley
Rat [24] = assay: concentration in plasma after dosing; details: 0.5 h; dosed: Primidone; 80 mg/kg; oral; Female; F344
Rat [25] = assay: concentration in plasma after dosing; details: 6 h; dosed: Primidone; 80 mg/kg; oral; Female; F344
Rat [26] = assay: concentration in plasma after dosing; details: 0.5 h; dosed: Primidone; 130 mg/kg; oral; Female; F344
Rat [27] = assay: concentration in plasma after dosing; details: 0.25 h; dosed: Primidone; 80 mg/kg; oral; Female; Harlan Sprague-Dawley
Rat [28] = assay: concentration in plasma after dosing; details: 1.5 h; dosed: Primidone; 130 mg/kg; oral; Female; F344

O=S(=O)([O-])C(F)(F)C(F)(F)C(F)(F)C(F)(F)C(F)(F)C(F)(F)F.[K+] [Perfluorohexane-1-sulphonic acid – potassium salt]
Details	concentration in kidney [ng/g]	concentration in liver [ng/g]
Rat [1]	–	14300
Rat [2]	37000	–
Rat [3]	11300	–
Rat [4]	6720	–

c1ccncc1 [Pyridine]
concentration in plasma [ng/mL]
Details	0.05 h	4 h	5 min
Rat [5]	4920	1440	–
Rat [6]	–	2550	794

O=C(O)COc1ccc(Cl)cc1Cl [2,4-Dichlorophenoxyacetic acid]
concentration in plasma [ng/mL], Hamster [7]
Details	2.0 mg/kg	8.0 mg/kg	40 mg/kg
0.25 h, iv	–	21300	–
0.25 h, oral	7560	16500	68500
0.5 h, oral	–	3990	84200
1 h, iv	–	1050	–
1 h, oral	–	5860	19100
1.5 h, iv	–	915	–
1.5 h, oral	–	1080	29600
2 h, iv	–	186	–
2 h, oral	–	1120	25400
2.5 h, oral	1930	–	–
2.5 min, iv	–	127000	–
2.5 min, oral	217	–	–
4 h, oral	–	820	2830
5 min, iv	–	77100	–
5 min, oral	453	19500	81600
6 h, oral	–	1350	2700
10 min, iv	–	42400	–
10 min, oral	2080	–	–
20 min, iv	–	20700	–
40 min, iv	–	3980	–

concentration in plasma [ng/mL]
Details	0.25 h	0.5 h	1 h	2 h	2.5 h	2.5 min	3 h	5 min	10 min	20 min
Hamster [8]	–	10700	1700	–	–	–	–	–	30200	–
Hamster [9]	36900	6320	939	–	351	113000	–	–	–	26600
Mouse [10]	7400	5390	5370	1290	211	7760	248	6530	9300	–

O=C(c1ccccc1)c1ccc(O)cc1O [2,4-Dihydroxybenzophenone]
Details	concentration in plasma [ng/mL]
Mouse [11]	104
Mouse [12]	318
Mouse [14]	1610
Mouse [15]	92.3

Rat [13]
Details	concentration in plasma [ng/mL]
0.25 h	83
4 h	121

CC(C)[C@]12CC(=O)[C@H](C)[C@H]1C2 [alpha-Thujone]
Details	concentration in brain [ng/g]	concentration in plasma [ng/mL]
Rat [16]	883	–
Rat [17]	858	–
Rat [18]	87.7	–
Rat [19]	11.2	–
Rat [20]	–	2120
Rat [21]	–	146
Rat [22]	–	95.4
Rat [23]	–	360

CCC1(c2ccccc2)C(=O)NCNC1=O [Primidone]
Details	concentration in plasma [ng/mL]
Rat [24]	40300
Rat [25]	43900
Rat [26]	35300
Rat [27]	12500
Rat [28]	68100

— EPA's CvTdb concentration-time database
